Source: ChEMBL document CHEMBL4689842, “EUbOPEN Chemogenomics Library wave 1” (2021)

Tested on: Fibroblast
Experiment: Multiplex assay against human fibroblast
Assay type: toxicity, cell-based
In short: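 Imaging took place on a CQ1 microscope at 37°C and 5% CO2 once compound had been added to live cells stained at seeding with Hoechst33342, BioTracker Green Microtubule Cytoskeleton Dye, MitoTracker Red and Annexin V Alexa Fluor 680. CellPathfinder machine-learning gating classed cells as Hoechst high-intensity objects or normal cells, classed normal cells as having healthy, pyknosed or fragmented nuclei, and classed pyknosed cells as mitotic or apoptotic. Tubulin, mitochondrial-mass and membrane-permeability phenotypes are per cents of the healthy-nucleus cells.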

[1] = 12 h, 1 µM, compound concentration 1 uM, replicate 1
[2] = 12 h, 1 µM, compound concentration 1 uM, replicate 2
[3] = 12 h, 10 µM, compound concentration 10 uM, replicate 1
[4] = 12 h, 10 µM, compound concentration 10 uM, replicate 2
[5] = 24 h, 1 µM, compound concentration 1 uM, replicate 1
[6] = 24 h, 1 µM, compound concentration 1 uM, replicate 2
[7] = 24 h, 10 µM, compound concentration 10 uM, replicate 1
[8] = 24 h, 10 µM, compound concentration 10 uM, replicate 2
[9] = 48 h, 1 µM, compound concentration 1 uM, replicate 1
[10] = 48 h, 1 µM, compound concentration 1 uM, replicate 2
[11] = 48 h, 10 µM, compound concentration 10 uM, replicate 1
[12] = 48 h, 10 µM, compound concentration 10 uM, replicate 2

## CN1CCN(c2ccc(OC(F)(F)F)c(Nc3ncc4c(n3)-c3c(c(C(N)=O)nn3CCO)CC4)c2)CC1 [ONVANSERTIB]
[1]
  Population Apoptotic (%): 63%
  Population Fragmented Nuclei (%): 23%
  Population Healthy Nuclei (%): 35%
  Population Hoechst High Intensity Objects (%): 19%
  Population Membrane Permeable-Phenotype (%): 29%
  Population Mitochondria Different-Phenotype (%): 10%
  Population Mitotic Cells (%): 36%
  Population Normal (%): 80%
  Population Pyknosed Nuclei (%): 40%
  Population Tubulin-Different-Phenotype (%): 41%
  Total Cell Count: 168
[2]
  Population Apoptotic (%): 25%
  Population Fragmented Nuclei (%): 11%
  Population Healthy Nuclei (%): 80%
  Population Hoechst High Intensity Objects (%): 14%
  Population Membrane Permeable-Phenotype (%): 0%
  Population Mitochondria Different-Phenotype (%): 14%
  Population Mitotic Cells (%): 75%
  Population Normal (%): 85%
  Population Pyknosed Nuclei (%): 7%
  Population Tubulin-Different-Phenotype (%): 16%
  Total Cell Count: 66
[3]
  Population Apoptotic (%): 68%
  Population Fragmented Nuclei (%): 34%
  Population Healthy Nuclei (%): 36%
  Population Hoechst High Intensity Objects (%): 15%
  Population Membrane Permeable-Phenotype (%): 3%
  Population Mitochondria Different-Phenotype (%): 9%
  Population Mitotic Cells (%): 32%
  Population Normal (%): 84%
  Population Pyknosed Nuclei (%): 29%
  Population Tubulin-Different-Phenotype (%): 64%
[4]
  Population Apoptotic (%): 40%
  Population Fragmented Nuclei (%): 9%
  Population Healthy Nuclei (%): 78%
  Population Hoechst High Intensity Objects (%): 19%
  Population Membrane Permeable-Phenotype (%): 0%
  Population Mitochondria Different-Phenotype (%): 84%
  Population Mitotic Cells (%): 60%
  Population Normal (%): 80%
  Population Pyknosed Nuclei (%): 12%
  Population Tubulin-Different-Phenotype (%): 78%
  Total Cell Count: 61
[5]
  Population Apoptotic (%): 53%
  Population Fragmented Nuclei (%): 25%
  Population Healthy Nuclei (%): 41%
  Population Hoechst High Intensity Objects (%): 24%
  Population Membrane Permeable-Phenotype (%): 25%
  Population Mitochondria Different-Phenotype (%): 7%
  Population Mitotic Cells (%): 46%
  Population Normal (%): 75%
  Population Pyknosed Nuclei (%): 33%
  Population Tubulin-Different-Phenotype (%): 61%
  Total Cell Count: 165
[6]
  Population Apoptotic (%): 57%
  Population Fragmented Nuclei (%): 21%
  Population Healthy Nuclei (%): 65%
  Population Hoechst High Intensity Objects (%): 5%
  Population Membrane Permeable-Phenotype (%): 5%
  Population Mitochondria Different-Phenotype (%): 32%
  Population Mitotic Cells (%): 42%
  Population Normal (%): 94%
  Population Pyknosed Nuclei (%): 13%
  Population Tubulin-Different-Phenotype (%): 11%
  Total Cell Count: 73
[7]
  Population Apoptotic (%): 58%
  Population Fragmented Nuclei (%): 39%
  Population Healthy Nuclei (%): 37%
  Population Hoechst High Intensity Objects (%): 18%
  Population Membrane Permeable-Phenotype (%): 28%
  Population Mitochondria Different-Phenotype (%): 0%
  Population Mitotic Cells (%): 41%
  Population Normal (%): 81%
  Population Pyknosed Nuclei (%): 23%
  Population Tubulin-Different-Phenotype (%): 66%
  Total Cell Count: 127
[8]
  Population Apoptotic (%): 40%
  Population Fragmented Nuclei (%): 11%
  Population Healthy Nuclei (%): 77%
  Population Hoechst High Intensity Objects (%): 16%
  Population Membrane Permeable-Phenotype (%): 5%
  Population Mitochondria Different-Phenotype (%): 82%
  Population Mitotic Cells (%): 60%
  Population Normal (%): 83%
  Population Pyknosed Nuclei (%): 11%
  Population Tubulin-Different-Phenotype (%): 55%
  Total Cell Count: 55
[9]
  Population Apoptotic (%): 53%
  Population Fragmented Nuclei (%): 38%
  Population Healthy Nuclei (%): 37%
  Population Hoechst High Intensity Objects (%): 21%
  Population Membrane Permeable-Phenotype (%): 25%
  Population Mitochondria Different-Phenotype (%): 6%
  Population Mitotic Cells (%): 46%
  Population Normal (%): 78%
  Population Pyknosed Nuclei (%): 24%
  Population Tubulin-Different-Phenotype (%): 65%
  Total Cell Count: 146
[10]
  Population Apoptotic (%): 40%
  Population Fragmented Nuclei (%): 25%
  Population Healthy Nuclei (%): 68%
  Population Hoechst High Intensity Objects (%): 17%
  Population Membrane Permeable-Phenotype (%): 13%
  Population Mitochondria Different-Phenotype (%): 1%
  Population Mitotic Cells (%): 60%
  Population Normal (%): 82%
  Population Pyknosed Nuclei (%): 5%
  Population Tubulin-Different-Phenotype (%): 23%
[11]
  Population Apoptotic (%): 50%
  Population Fragmented Nuclei (%): 46%
  Population Healthy Nuclei (%): 40%
  Population Hoechst High Intensity Objects (%): 23%
  Population Membrane Permeable-Phenotype (%): 19%
  Population Mitochondria Different-Phenotype (%): 9%
  Population Mitotic Cells (%): 50%
  Population Normal (%): 76%
  Population Pyknosed Nuclei (%): 13%
  Population Tubulin-Different-Phenotype (%): 69%
  Total Cell Count: 136
[12]
  Population Fragmented Nuclei (%): 37%
  Population Healthy Nuclei (%): 58%
  Population Hoechst High Intensity Objects (%): 20%
  Population Membrane Permeable-Phenotype (%): 7%
  Population Mitochondria Different-Phenotype (%): 4%
  Population Normal (%): 79%
  Population Pyknosed Nuclei (%): 4%
  Population Tubulin-Different-Phenotype (%): 73%
  Total Cell Count: 241
